Assay results reported in ChEMBL document CHEMBL4673181, “An investigation of the antileishmanial properties of semi-synthetic saponins” (RSC Med Chem, 2020).

Experiments:
Leishmania mexicana [1] = assay: Antileishmanial activity against axenic amastigote stage of Leishmania mexicana (MNYC/BZ/62/M379) assessed as induction of parasite killing incubated for 24 hrs by alamar blue dye based fluorescence analysis; type: functional; conditions: read-out: ED50 (the source's name)
Summary of the method: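 L. mexicana axenic amastigotes (from promastigotes by pH/temperature shift; Schneider's with 20% HIFBS) at 4x10⁵ mL⁻¹, exposed to three-fold dilutions from 50 μM to 0.21 μM for 24 h at 33 °C in sealed plates. alamarBlue then added for another 24 h, fluorescence read at 560/600 nm. Amphotericin B (50 μM) positive, DMSO negative control. Duplicates on four occasions, EC₅₀ fitted.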

Leishmania mexicana [2] = assay: Antileishmanial activity against axenic amastigote stage of Leishmania mexicana (MNYC/BZ/62/M379) assessed as inhibition of parasite proliferation at 50 uM incubated for 24 hrs by alamar blue dye based fluorescence analysis; type: functional
Summary of the method: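 Primary single-point screen at 50 μM, in duplicate. Axenic L. mexicana amastigotes at 4x10⁵ mL⁻¹ incubated with compound 24 h at 33 °C in sealed plates, then alamarBlue for a further 24 h at the same temperature. Viability read by fluorescence at 560/600 nm against amphotericin B (50 μM) and DMSO controls.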

C#CCOC(=O)[C@]12CCC(C)(C)C[C@H]1C1=CC[C@@H]3[C@@]4(C)CC[C@H](O)[C@@](C)(CO)[C@@H]4CC[C@@]3(C)[C@]1(C)CC2
EC50 (Leishmania mexicana [1]): 15.1 µM
inhibition at 50 µM (Leishmania mexicana [2]): ≥ 95%

CC1(C)CC[C@]2(C(=O)OCc3ccc([N+](=O)[O-])cc3)CC[C@]3(C)C(=CC[C@@H]4[C@@]5(C)CC[C@H](O)[C@@](C)(CO)[C@@H]5CC[C@]43C)[C@@H]2C1
EC50 (Leishmania mexicana [1]): 36.2 µM
inhibition at 50 µM (Leishmania mexicana [2]): ≥ 95%

CC1(C)CC[C@]2(NC(=O)NCCCn3ccnc3)CC[C@]3(C)C(=CC[C@@H]4[C@@]5(C)CC[C@@H]6OC(C)(C)OC[C@@]6(C)[C@@H]5CC[C@]43C)[C@@H]2C1
EC50 (Leishmania mexicana [1]): 37.6 µM
inhibition at 50 µM (Leishmania mexicana [2]): ≥ 95%

CC1(C)CC[C@]2(NC(=O)NCc3cccnc3)CC[C@]3(C)C(=CC[C@@H]4[C@@]5(C)CC[C@@H]6OC(C)(C)OC[C@@]6(C)[C@@H]5CC[C@]43C)[C@@H]2C1
EC50 (Leishmania mexicana [1]): 17.5 µM
inhibition at 50 µM (Leishmania mexicana [2]): ≥ 95%

CC1(C)CC[C@]2(C(=O)O)CC[C@]3(C)C(=CC[C@@H]4[C@@]5(C)CC[C@@H]6O[C@H](C[C@H]7O[C@H](CO)[C@H](O)[C@H](O)[C@H]7O)OC[C@@]6(C)[C@@H]5CC[C@]43C)[C@@H]2C1
EC50 (Leishmania mexicana [1]): 21.7 µM
inhibition at 50 µM (Leishmania mexicana [2]): ≥ 95%

CN(C)CCCNC(=O)N[C@]12CCC(C)(C)C[C@H]1C1=CC[C@@H]3[C@@]4(C)CC[C@@H]5OC(C)(C)OC[C@@]5(C)[C@@H]4CC[C@@]3(C)[C@]1(C)CC2
EC50 (Leishmania mexicana [1]): 17.5 µM
inhibition at 50 µM (Leishmania mexicana [2]): ≥ 95%

C=CCOC(=O)[C@]12CCC(C)(C)C[C@H]1C1=CC[C@@H]3[C@@]4(C)CC[C@H](O)[C@@](C)(CO)[C@@H]4CC[C@@]3(C)[C@]1(C)CC2
EC50 (Leishmania mexicana [1]): 22.7 µM
inhibition at 50 µM (Leishmania mexicana [2]): ≥ 95%

CCCOC(=O)[C@]12CCC(C)(C)C[C@H]1C1=CC[C@@H]3[C@@]4(C)CC[C@H](O)[C@@](C)(CO)[C@@H]4CC[C@@]3(C)[C@]1(C)CC2
EC50 (Leishmania mexicana [1]): 43.6 µM
inhibition at 50 µM (Leishmania mexicana [2]): ≥ 95%

CC1(C)CC[C@]2(C(=O)O)CC[C@]3(C)C(=CC[C@@H]4[C@@]5(C)CC[C@@H]6OCOC[C@@]6(C)[C@@H]5CC[C@]43C)[C@@H]2C1
EC50 (Leishmania mexicana [1]): 14.9 µM
inhibition at 50 µM (Leishmania mexicana [2]): ≥ 95%

CC1(C)CC[C@]2(C(=O)OCC(=O)c3ccccc3)CC[C@]3(C)C(=CC[C@@H]4[C@@]5(C)CC[C@H](O)[C@@](C)(CO)[C@@H]5CC[C@]43C)[C@@H]2C1
EC50 (Leishmania mexicana [1]): 45.9 µM
inhibition at 50 µM (Leishmania mexicana [2]): ≥ 95%

CC1(C)CC[C@]2(C(=O)O)CC[C@]3(C)C(=CC[C@@H]4[C@@]5(C)CC[C@@H]6O[C@H]([C@H](O)[C@@H](O)[C@@H](O)CO)OC[C@@]6(C)[C@@H]5CC[C@]43C)[C@@H]2C1
EC50 (Leishmania mexicana [1]): 14.6 µM
inhibition at 50 µM (Leishmania mexicana [2]): ≥ 95%

CC1(C)CC[C@]2(NC(=O)N3CCCC3)CC[C@]3(C)C(=CC[C@@H]4[C@@]5(C)CC[C@H](O)[C@@](C)(CO)[C@@H]5CC[C@]43C)[C@@H]2C1
EC50 (Leishmania mexicana [1]): 15.3 µM
inhibition at 50 µM (Leishmania mexicana [2]): ≥ 95%

CN(C[C@H](O)[C@@H](O)[C@H](O)[C@H](O)CO)C(=O)N[C@]12CCC(C)(C)C[C@H]1C1=CC[C@@H]3[C@@]4(C)CC[C@@H]5OC(C)(C)OC[C@@]5(C)[C@@H]4CC[C@@]3(C)[C@]1(C)CC2
EC50 (Leishmania mexicana [1]): 19.9 µM
inhibition at 50 µM (Leishmania mexicana [2]): ≥ 95%

C[C@@H]1O[C@@H](C[C@@H]2OC[C@@]3(C)[C@@H]4CC[C@]5(C)[C@H](CC=C6[C@@H]7CC(C)(C)CC[C@]7(C(=O)O)CC[C@]65C)[C@@]4(C)CC[C@@H]3O2)[C@@H](O)[C@H](O)[C@@H]1O
EC50 (Leishmania mexicana [1]): 19.4 µM
inhibition at 50 µM (Leishmania mexicana [2]): ≥ 95%

CC1(C)CC[C@]2(C(=O)OCN3C(=O)c4ccccc4C3=O)CC[C@]3(C)C(=CC[C@@H]4[C@@]5(C)CC[C@H](O)[C@@](C)(CO)[C@@H]5CC[C@]43C)[C@@H]2C1
EC50 (Leishmania mexicana [1]): 17.8 µM
inhibition at 50 µM (Leishmania mexicana [2]): ≥ 95%

CCOCc1ccc(C2OC[C@@]3(C)[C@@H]4CC[C@]5(C)[C@H](CC=C6[C@@H]7CC(C)(C)CC[C@]7(C(=O)O)CC[C@]65C)[C@@]4(C)CC[C@@H]3O2)o1 (stereo partly specified)
EC50 (Leishmania mexicana [1]): 19.2 µM
inhibition at 50 µM (Leishmania mexicana [2]): ≥ 95%

C[C@H](O)[C@H](O)[C@@H](O)[C@@H](O)[C@@H]1OC[C@@]2(C)[C@@H]3CC[C@]4(C)[C@H](CC=C5[C@@H]6CC(C)(C)CC[C@]6(C(=O)O)CC[C@]54C)[C@@]3(C)CC[C@@H]2O1
EC50 (Leishmania mexicana [1]): 21.2 µM
inhibition at 50 µM (Leishmania mexicana [2]): ≥ 95%

C[C@@H]1O[C@@H](C[C@@H]2OC[C@@]3(C)[C@@H]4CC[C@]5(C)[C@H](CC=C6[C@@H]7CC(C)(C)CC[C@]7(C(=O)O)CC[C@]65C)[C@@]4(C)CC[C@@H]3O2)[C@H](O)[C@H](O)[C@H]1O
EC50 (Leishmania mexicana [1]): 13.9 µM
inhibition at 50 µM (Leishmania mexicana [2]): ≥ 95%

C[C@H](O)[C@H](O)[C@@H](O)[C@@H](O)[C@@H]1OC[C@@]2(C)[C@@H]3CC[C@]4(C)[C@H](CC=C5[C@@H]6CC(C)(C)CC[C@]6(CO)CC[C@]54C)[C@@]3(C)CC[C@@H]2O1
EC50 (Leishmania mexicana [1]): 26.9 µM
inhibition at 50 µM (Leishmania mexicana [2]): ≥ 95%

CC(=O)N1CCN(C(=O)N[C@]23CCC(C)(C)C[C@H]2C2=CC[C@@H]4[C@@]5(C)CC[C@@H]6OC(C)(C)OC[C@@]6(C)[C@@H]5CC[C@@]4(C)[C@]2(C)CC3)CC1
EC50 (Leishmania mexicana [1]): 26.4 µM
inhibition at 50 µM (Leishmania mexicana [2]): ≥ 95%

COC(=O)[C@]12CCC(C)(C)C[C@H]1C1=CC[C@@H]3[C@@]4(C)CC[C@H](O)[C@@](C)(CO)[C@@H]4CC[C@@]3(C)[C@]1(C)CC2
EC50 (Leishmania mexicana [1]): 12 µM
inhibition at 50 µM (Leishmania mexicana [2]): ≥ 95%

CCOP(=O)(OCC)OC[C@@]1(C)[C@@H]2CC[C@]3(C)[C@H](CC=C4[C@@H]5CC(C)(C)CC[C@]5(NC(=O)N5CCOCC5)CC[C@]43C)[C@@]2(C)CC[C@@H]1O
EC50 (Leishmania mexicana [1]): 19.3 µM
inhibition at 50 µM (Leishmania mexicana [2]): ≥ 95%

CC(=O)OC[C@@]1(C)[C@@H]2CC[C@]3(C)[C@H](CC=C4[C@@H]5CC(C)(C)CC[C@]5(NC(=O)N5CCN(C)CC5)CC[C@]43C)[C@@]2(C)CC[C@@H]1O[C@@H]1OC[C@H](OC(C)=O)[C@H](OC(C)=O)[C@H]1O[C@@H]1O[C@@H](C)[C@H](OC(C)=O)[C@@H](OC(C)=O)[C@H]1OC(C)=O
EC50 (Leishmania mexicana [1]): 19.9 µM
inhibition at 50 µM (Leishmania mexicana [2]): ≥ 95%

CC1(C)CC[C@]2(NC(=O)N[C@H]3C(O)O[C@H](CO)[C@@H](O)[C@@H]3O)CC[C@]3(C)C(=CC[C@@H]4[C@@]5(C)CC[C@@H]6OC(C)(C)OC[C@@]6(C)[C@@H]5CC[C@]43C)[C@@H]2C1 (stereo partly specified)
EC50 (Leishmania mexicana [1]): > 50 µM
inhibition at 50 µM (Leishmania mexicana [2]): ≥ 95%

CC1(C)CC[C@]2(NC(=O)N3CCC[C@H]3CO)CC[C@]3(C)C(=CC[C@@H]4[C@@]5(C)CC[C@@H]6OC(C)(C)OC[C@@]6(C)[C@@H]5CC[C@]43C)[C@@H]2C1
EC50 (Leishmania mexicana [1]): 26.2 µM
inhibition at 50 µM (Leishmania mexicana [2]): ≥ 95%

COC(=O)[C@H](Cc1c[nH]cn1)NC(=O)N[C@]12CCC(C)(C)C[C@H]1C1=CC[C@@H]3[C@@]4(C)CC[C@@H]5OC(C)(C)OC[C@@]5(C)[C@@H]4CC[C@@]3(C)[C@]1(C)CC2
EC50 (Leishmania mexicana [1]): 20.9 µM
inhibition at 50 µM (Leishmania mexicana [2]): ≥ 95%

CC1(C)CC[C@]2(NC(=O)N3CCC[C@H]3C(=O)NCCCn3ccnc3)CC[C@]3(C)C(=CC[C@@H]4[C@@]5(C)CC[C@@H]6OC(C)(C)OC[C@@]6(C)[C@@H]5CC[C@]43C)[C@@H]2C1
EC50 (Leishmania mexicana [1]): 20.2 µM
inhibition at 50 µM (Leishmania mexicana [2]): ≥ 95%

CN1CCN(C(=O)[C@@H]2CCCN2C(=O)N[C@]23CCC(C)(C)C[C@H]2C2=CC[C@@H]4[C@@]5(C)CC[C@@H]6OC(C)(C)OC[C@@]6(C)[C@@H]5CC[C@@]4(C)[C@]2(C)CC3)CC1
EC50 (Leishmania mexicana [1]): 32.4 µM
inhibition at 50 µM (Leishmania mexicana [2]): ≥ 95%
